Experimental data gathered from unrelated publications.
Target: Mitogen-activated protein kinase kinase kinase 13 (MAP3K13, Homo sapiens, UniProt O43283)
One construct used (O43283 1-966): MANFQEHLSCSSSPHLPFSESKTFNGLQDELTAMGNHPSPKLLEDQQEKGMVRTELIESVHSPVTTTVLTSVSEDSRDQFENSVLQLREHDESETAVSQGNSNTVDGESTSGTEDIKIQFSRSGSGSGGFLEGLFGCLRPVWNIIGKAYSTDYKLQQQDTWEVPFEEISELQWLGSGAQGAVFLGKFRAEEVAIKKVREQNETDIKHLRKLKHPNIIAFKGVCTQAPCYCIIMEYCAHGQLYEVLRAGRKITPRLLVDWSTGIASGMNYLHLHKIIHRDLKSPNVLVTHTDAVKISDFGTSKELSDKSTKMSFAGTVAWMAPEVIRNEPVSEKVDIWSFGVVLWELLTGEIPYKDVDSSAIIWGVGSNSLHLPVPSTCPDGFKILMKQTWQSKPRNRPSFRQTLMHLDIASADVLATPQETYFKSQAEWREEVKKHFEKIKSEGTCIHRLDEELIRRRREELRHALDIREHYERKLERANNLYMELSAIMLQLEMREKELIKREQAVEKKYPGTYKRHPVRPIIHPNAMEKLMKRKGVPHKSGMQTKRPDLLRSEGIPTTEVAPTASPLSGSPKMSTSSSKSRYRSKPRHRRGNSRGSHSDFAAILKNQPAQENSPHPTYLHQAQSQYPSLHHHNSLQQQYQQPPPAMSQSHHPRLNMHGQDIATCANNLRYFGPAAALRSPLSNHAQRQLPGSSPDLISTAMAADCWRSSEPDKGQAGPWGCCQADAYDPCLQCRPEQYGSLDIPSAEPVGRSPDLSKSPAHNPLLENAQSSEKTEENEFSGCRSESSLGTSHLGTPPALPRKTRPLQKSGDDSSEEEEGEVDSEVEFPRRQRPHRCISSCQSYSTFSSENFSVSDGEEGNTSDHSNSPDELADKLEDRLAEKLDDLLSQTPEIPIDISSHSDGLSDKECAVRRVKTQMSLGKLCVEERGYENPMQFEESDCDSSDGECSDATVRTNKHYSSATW

| Compound | assay | setting | remaining binding [%] |
| --- | --- | --- | --- |
| O=C(O)[C@@H]1[C@@H](Cn2nnc3ccccc3c2=O)CC[C@H]1C(=O)c1ccc(OCCC2CCOCC2)cc1 | cell-free assay, competition with immobilised ligand | 1 µM | 70 |
| CN(C)c1ncc(F)c(-c2cnn3ncccc23)n1 | binding | 1 µM | 90 |
| Cc1c(C(=O)O)cc(-c2ccc(C3CCNCC3)cc2)c2ccc(-c3ccc(C(F)(F)F)cc3)cc12 | binding, competition with immobilised ligand | 1 µM | 100 |
| CCN1CCN(Cc2ccc(C(=O)Nc3ccc(C)c(Oc4ccc5c(c4)CC(=O)N5)c3)cc2C(F)(F)F)CC1 | binding, competition with immobilised ligand | 1 µM | 100 |
| O=C(NC[C@@H]1[C@H]2CN(C(=O)OCc3cc(C(F)(F)F)cc(C(F)(F)F)c3)C[C@@H]12)c1ccc2[nH]nnc2c1 | cell-free assay, competition with immobilised ligand | 1 µM | 86 |
| Cc1cnn2ncc(-c3ccnc(N(C)C)n3)c2c1 | binding | 1 µM | 70 |
| Nc1ncc2c(n1)-c1c([nH]c3ccc(C#CC4CC4)cc13)CCCC2 | binding, competition with immobilised ligand | 1 µM | 61 |
| CC(=O)N1CCC(c2ccc(C(=O)NC(=N)N)cc2C(F)(F)F)CC1 | cell-free assay, competition with immobilised ligand | 1 µM | 100 |
| CN(C)c1nccc(-c2cnn3ncccc23)n1 | binding | 1 µM | 85 |
| O=C(NCCCN1CCOCC1)c1ccc(Nc2nccc(-c3cc4ccccc4s3)n2)cc1 | binding, competition with immobilised ligand | 1 µM | 79 |
| COc1cnc(Nc2cccc(S(N)(=O)=O)c2)nc1N1CCN(c2ccccc2)C(=O)C1 | binding, competition with immobilised ligand | 1 µM | 100 |
| O=C(c1ccc(Nc2ncc(Cl)c(-c3cc4ccccc4s3)n2)cc1)N1CCC(N2CCCC2)CC1 | binding, competition with immobilised ligand | 1 µM | 46 |
| C[C@H](NC(=O)c1cnc2n1[C@](C)(Cc1ccc(C#N)cc1)C(=O)N2c1cc(Cl)c(F)c(Cl)c1)C(=O)NC1(c2ccccn2)CC1 | cell-free assay, competition with immobilised ligand | 1 µM | 100 |
| COc1ncc2cc3ccccc3nc2c1C#N | cell-free assay, competition with immobilised ligand | 5 µM | 92 |
| CN(c1nccc(-c2cnn3ncccc23)n1)C1CC1 | binding | 1 µM | 18 |
| CN1CCN(c2cnc3c(C4CCN(C(=O)c5ccc(OC(F)(F)F)cc5N)CC4)ncnc3c2)CC1 | cell-free assay, competition with immobilised ligand | 1 µM | 100 |
| C[C@@H]1CCN(c2nccc(-c3cnn4ncccc34)n2)C1 | binding | 1 µM | 71 |
| O=C(Nc1c[nH]nc1C(=O)NC1CCNCC1)c1cc(F)cc(F)c1 | binding, competition with immobilised ligand | 1 µM | 100 |
| CN(CCCC(F)(F)F)c1nccc(-c2cnn3ncccc23)n1 | binding | 1 µM | 100 |
| O=C(c1ccc(Nc2nccc(-c3cc4ccccc4s3)n2)cc1)N1CCC(N2CCCC2)CC1 | binding, competition with immobilised ligand | 1 µM | 68 |
